This is an account of results in ChEMBL document CHEMBL4321849, “Biphenyl Acid Derivatives as APJ Receptor Agonists” (J Med Chem, 2019).

Data set [1] deals with T1, Apelin receptor (Homo sapiens, UniProt P35414).
T1 sequence (P35414 whole entry): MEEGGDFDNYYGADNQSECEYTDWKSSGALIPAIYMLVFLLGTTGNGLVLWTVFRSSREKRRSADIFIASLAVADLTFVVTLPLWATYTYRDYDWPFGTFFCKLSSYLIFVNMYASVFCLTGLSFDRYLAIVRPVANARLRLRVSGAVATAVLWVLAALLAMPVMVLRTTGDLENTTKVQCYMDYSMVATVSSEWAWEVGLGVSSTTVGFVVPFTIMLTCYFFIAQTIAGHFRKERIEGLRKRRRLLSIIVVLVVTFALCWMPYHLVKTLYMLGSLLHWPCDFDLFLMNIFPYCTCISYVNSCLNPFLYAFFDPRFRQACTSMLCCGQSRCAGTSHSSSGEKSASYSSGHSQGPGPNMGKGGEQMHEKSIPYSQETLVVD
The experiment in a line: Agonist activity at human APJ-R expressed in HEK293 cells assessed as inhibition of forskolin- stimulated cAMP accumulation incubated for 30 mins by HTRF assay. The data set is classed as functional, cell-based.

Data set [2] concerns the target T2, Apelin receptor (Rattus norvegicus, UniProt Q9JHG3).
T2 sequence (Q9JHG3 whole entry): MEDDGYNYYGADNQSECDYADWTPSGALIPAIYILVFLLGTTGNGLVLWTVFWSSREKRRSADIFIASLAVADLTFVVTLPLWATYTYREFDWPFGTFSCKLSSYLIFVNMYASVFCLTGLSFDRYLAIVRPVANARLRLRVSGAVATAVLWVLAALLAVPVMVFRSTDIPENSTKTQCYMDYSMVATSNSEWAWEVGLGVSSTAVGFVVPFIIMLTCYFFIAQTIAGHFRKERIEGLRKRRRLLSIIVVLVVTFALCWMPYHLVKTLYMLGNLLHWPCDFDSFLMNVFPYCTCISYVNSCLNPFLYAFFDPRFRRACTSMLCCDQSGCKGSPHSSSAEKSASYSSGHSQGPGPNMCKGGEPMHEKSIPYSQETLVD
The experiment in a line: Agonist activity at rat APJ-R expressed in HEK293 cells assessed as inhibition of forskolin- stimulated cAMP accumulation incubated for 30 mins by HTRF assay. Type of data set: functional, cell-based.

For data set [3], the system named is Rattus norvegicus. Briefly: Acute hemodynamic effect in isoflurane-anesthetized Sprague-Dawley rat assessed as increase in cardiac output at 6 ug/min/kg, iv infused into jugular vein for 15 mins with continuous monitoring of hemodynamics followed by monitoring for additional 15 mins after terminating infusion by pressure-volume loop analysis relative to control. Type of data set: functional, organism-based. A digest of the protocol:
(§1)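 Male SD rats under isoflurane, instrumented with a Millar PV-loop catheter in the LV and a pressure catheter in the abdominal aorta. After a stable baseline, test agent or N,N-dimethylacetamide vehicle (100 μL/kg/min) infused into the jugular vein for 15 min. Hemodynamics were monitored continuously during infusion and for 15 min after it stopped. n = 7–8 per dose, vehicle n = 10.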

Data set [4] is described as follows: Toxicity in isoflurane-anesthetized Sprague-Dawley rat assessed as effect on blood pressure by measuring transient blood pressure drop at 6 ug/min/kg, iv infused into jugular vein for 15 mins with continuous monitoring of hemodynamics followed by monitoring for additional 15 mins after terminating infusion by pressure-volume loop analysis relative to control. The conditions noted are these: in vivo, 0.25 h. Type of data set: organism-based. In a few lines:
as §1

Data set [5] is described as follows: Toxicity in isoflurane-anesthetized Sprague-Dawley rat assessed as effect on heart rate at 6 ug/min/kg, iv infused into jugular vein for 15 mins with continuous monitoring of hemodynamics followed by monitoring for additional 15 mins after terminating infusion by pressure-volume loop analysis relative to control. Type of data set: organism-based. The conditions noted are these: in vivo, 0.25 h. A digest of the protocol: as §1

Data set [6] is described as follows: Solubility in pH 7.4 buffer using amorphous form. The data set is classed as physicochemical.
Data set [7] deals with Rattus norvegicus. Briefly: Acute hemodynamic effect in isoflurane-anesthetized Sprague-Dawley rat assessed as increase in cardiac output at 100 ug/min/kg, iv infused into jugular vein for 15 mins with continuous monitoring of hemodynamics followed by monitoring for additional 15 mins after terminating infusion by pressure-volume loop analysis relative to control. Type of data set: functional. A digest of the protocol: as §1

Data set [8] can be described thus: Toxicity in isoflurane-anesthetized Sprague-Dawley rat assessed as effect on blood pressure by measuring transient blood pressure drop at 100 ug/min/kg, iv infused into jugular vein for 15 mins with continuous monitoring of hemodynamics followed by monitoring for additional 15 mins after terminating infusion by pressure-volume loop analysis relative to control. Type of data set: organism-based. The conditions noted are these: in vivo, 0.25 h. In a few lines:
as §1

A short description of data set [9]: Toxicity in isoflurane-anesthetized Sprague-Dawley rat assessed as effect on heart rate at 100 ug/min/kg, iv infused into jugular vein for 15 mins with continuous monitoring of hemodynamics followed by monitoring for additional 15 mins after terminating infusion by pressure-volume loop analysis relative to control. The data set is classed as organism-based. Conditions: in vivo, 0.25 h. A digest of the protocol:
as §1

A short description of data set [10]: Toxicity in isoflurane-anesthetized Sprague-Dawley rat assessed as effect on heart rate at 10 to 1000 ug/min/kg, iv infused into jugular vein for 15 mins with continuous monitoring of hemodynamics followed by monitoring for additional 15 mins after terminating infusion by pressure-volume loop analysis relative to control. The conditions noted are these: in vivo, 0.25 h. Type of data set: organism-based. A digest of the protocol:
as §1

Data set [11] is described as follows: Plasma concentration in Sprague-Dawley rat at 10 ug/min/kg, iv infused into jugular vein for 15 mins. Type of data set: ADME, organism-based. In a few lines: (§2)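 Rats separate from the hemodynamic groups received the same 15 min jugular infusions (n = 3/dose). Plasma concentration (μM) was measured at the end of the 15 min infusion. Washout samples were also taken after stopping the 10 and 1000 μg/kg/min infusions.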

A short description of data set [12]: Plasma concentration in Sprague-Dawley rat at 100 ug/min/kg, iv infused into jugular vein for 15 mins. Type of data set: ADME, organism-based. In a few lines:
as §2

Data set [13] in a line: Plasma concentration in Sprague-Dawley rat at 1000 ug/min/kg, iv infused into jugular vein for 15 mins. Type of data set: ADME, organism-based. In a few lines:
as §2

Data set [14] has as its target T3, Apelin receptor (Homo sapiens) (UniProt P35414).
T3 sequence (whole entry): T1 sequence (P35414 whole entry)
Briefly: Displacement of [125I]-apelin-13 from human APJ-R expressed in HEK293 cell membranes incubated for 1 hr by radioligand binding assay. In a few lines: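 Membranes from HEK293 cells expressing human APJ-R (1 μg) were incubated with increasing test concentrations and 0.1 nM [125I]-(Pyr1)apelin-13. Buffer was 25 mM HEPES, 10 mM MgCl2, 2 mM EGTA and 0.1% BSA, pH 7.2. Incubation ran 1 h at room temperature. Bound ligand was separated on 0.3% polyethyleneimine-soaked GF/B filters.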

Data set [15] concerns Rattus norvegicus. Briefly: Acute hemodynamic effect in isoflurane-anesthetized Sprague-Dawley rat assessed as increase in cardiac output at 10 to 1000 ug/min/kg, iv infused into jugular vein for 15 mins with continuous monitoring of hemodynamics followed by monitoring for additional 15 mins after terminating infusion by pressure-volume loop analysis relative to control. Type of data set: functional, organism-based. In a few lines: as §1

Converted amounts (≈) assume the structure as drawn. The source made the active and inactive calls. The calls are words filed in the database; no cut-off is given here.

Consider `CCC[C@@H](NC(=O)c1ccc(-c2cc(Cl)ccc2C(=O)Nc2ccc(OC)c(F)c2)c(C(=O)O)c1)c1ccccc1`, for which the EC50 in data set [1] is 0.33 nM.

In the case of `CCC[C@@H](NC(=O)c1ccc(-c2cccc(Cl)c2-c2nc3ccccc3[nH]2)c(C(=O)O)c1)c1ccccc1`, in data set [1], the EC50 was found to be 2100 nM.

In the case of `COc1ccc(NC(=O)c2ccc(Cl)cc2-c2ccc(C(=O)Nc3ccc4c(c3)CCC4)cc2C(=O)O)cc1F`, the EC50 in data set [1] was 29 nM.

For the molecule `CCC[C@@H](NC(=O)c1ccc(-c2c(Cl)cccc2-c2nc3ccccc3[nH]2)c(C(=O)O)c1)c1ccccc1` (stereo in doubt; 15b), the EC50 came to 22 nM in data set [1] and 43 nM in [2].

As for `CSCC[C@H](NC(=O)[C@@H]1CCCN1C(=O)CNC(=O)[C@H](CCCCN)NC(=O)[C@H](Cc1cnc[nH]1)NC(=O)[C@H](CO)NC(=O)[C@H](CC(C)C)NC(=O)[C@H](CCCNC(=N)N)NC(=O)[C@@H]1CCCN1C(=O)[C@H](CCCNC(=N)N)NC(=O)[C@@H]1CCC(=O)N1)C(=O)N1CCC[C@H]1C(=O)N[C@@H](Cc1ccccc1)C(=O)O`, in data set [3], the outcome was Active. The Activity entry in data set [4] and in data set [5] was “Non-Toxic” each time.

For `CCC[C@@H](NC(=O)c1ccc(-c2c(Cl)cccc2-c2nc3cc(OC)ccc3[nH]2)c(C(=O)O)c1)c1ccccc1`, the EC50 in data set [1] amounted to 0.062 nM; in data set [2], 0.12 nM. The solubility in [6] is 180 µg/mL (≈ 325 µM).

In the case of `CCC[C@@H](NC(=O)c1ccc(-c2cc(Cl)ccc2-c2ncc(-c3ccccc3)[nH]2)c(C(=O)O)c1)c1ccccc1`, the concentration giving a half-maximal response (EC50) in data set [1] was 7.4 nM.

With `CCC[C@@H](NC(=O)c1ccc(-c2cc(C)ccc2-c2nc3ccccc3[nH]2)c(C(=O)O)c1)c1ccccc1`, in [1], the EC50 came out at 1.5 nM.

For the molecule `CCC[C@@H](NC(=O)c1ccc(-c2c(Cl)cccc2-c2nc3ccccc3[nH]2)c(C(=O)O)c1)c1ccccc1` (stereo in doubt; 15a) [listing 1 of 2 here], the EC50 in [1] was found to be 0.093 nM; in data set [2], 0.12 nM. The solubility in data set [6] worked out at 660 µg/mL (≈ 1260 µM). The Activity in data set [7] is given as 10%; in data set [8] it was below 5%; in data set [9], “Non-Toxic”; in data set [10], “Non-Toxic”. Also, the concentration at 0.25 h in data set [11] worked out at 0.44 µM; in data set [12], 4.4 µM; in [13], 82 µM.

`CCC[C@@H](NC(=O)c1ccc(-c2cc(Cl)ccc2-c2nc3cc(Cl)ccc3[nH]2)c(C(=O)O)c1)c1ccccc1`: the 50% effective concentration (EC50) in data set [1] amounted to 0.31 nM.

`CCC[C@@H](NC(=O)c1ccc(-c2cc(Cl)ccc2-c2nc3ccncc3[nH]2)c(C(=O)O)c1)c1ccccc1`: the EC50 in [1] was 19 nM.

As to `CCC[C@@H](NC(=O)c1ccc(-c2cc(Cl)ccc2-c2nc3cccc(C)c3[nH]2)c(C(=O)O)c1)c1ccccc1`, the 50% effective concentration (EC50) in data set [1] is 51 nM.

As to `CCC[C@@H](NC(=O)c1ccc(-c2cc(Cl)ccc2-c2nc3cc(C)ccc3[nH]2)c(C(=O)O)c1)c1ccccc1`, the EC50 in data set [1] stood at 0.6 nM.

In the case of `CCC[C@@H](NC(=O)c1ccc(-c2cc(OC)ccc2-c2nc3ccccc3[nH]2)c(C(=O)O)c1)c1ccccc1`, the EC50 in data set [1] is 5.7 nM.

With `CCC[C@@H](NC(=O)c1ccc(-c2c(F)cccc2-c2nc3ccccc3[nH]2)c(C(=O)O)c1)c1ccccc1`, the EC50 in data set [1] was found to be 0.51 nM.

With `CCC[C@@H](NC(=O)c1ccc(-c2cc(Cl)ccc2-c2nc3ccccc3[nH]2)c(C(=O)O)c1)c1ccccc1`, in data set [1], the EC50 was determined as 1.4 nM.

`CCC[C@@H](NC(=O)c1ccc(-c2c(Cl)cccc2-c2nc3ccccc3[nH]2)c(C(=O)O)c1)c1ccccc1` (stereo in doubt; 15a) [listing 2 of 2 here]: in data set [14], the inhibition entry is “Active”. In addition, the Activity result in [15] was “Dose-dependent effect”.

For the molecule `CCC[C@@H](NC(=O)c1ccc(-c2ccccc2-c2nc3ccccc3[nH]2)c(C(=O)O)c1)c1ccccc1`, the EC50 in data set [1] was 5.7 nM.

Consider `CCC[C@@H](NC(=O)c1ccc(-c2ccc(Cl)cc2-c2nc3ccccc3[nH]2)c(C(=O)O)c1)c1ccccc1`, for which, in [1], the EC50 came to 9 nM.

As for `COC[C@@H](NC(=O)c1ccc(-c2cc(Cl)ccc2C(=O)Nc2ccc(OC)c(F)c2)c(C(=O)O)c1)c1ccccc1`, in [1], the EC50 is 0.19 nM.

Turning to `COC[C@H](NC(=O)c1ccc(-c2cc(Cl)ccc2C(=O)Nc2ccc(OC)c(F)c2)c(C(=O)O)c1)c1ccccc1`, the EC50 in data set [1] amounted to 2.7 nM.

Regarding `CCC[C@@H](NC(=O)c1ccc(-c2cc(Cl)ccc2-c2nc3ccccc3o2)c(C(=O)O)c1)c1ccccc1`, the EC50 in data set [1] amounted to 4900 nM.

Turning to `COc1ccc(NC(=O)c2ccc(Cl)cc2-c2ccc(C(=O)N[C@H](CO)c3ccccc3)cc2C(=O)O)cc1F`, the EC50 in data set [1] amounted to 59 nM.

On to `CCC[C@@H](NC(=O)c1ccc(-c2cc(Cl)ccc2-c2nc3cc(OC)ccc3[nH]2)c(C(=O)O)c1)c1ccccc1`, for which, in data set [1], the EC50 came to 0.083 nM.

`CCC[C@@H](NC(=O)c1ccc(-c2c(Cl)cccc2-c2nc3ccccc3[nH]2)c(C(=O)O)c1)c1ccccc1` (stereo in doubt; 12f): the EC50 in data set [1] was found to be 0.2 nM.

For `CCC[C@@H](NC(=O)c1ccc(-c2c(C)cccc2-c2nc3ccccc3[nH]2)c(C(=O)O)c1)c1ccccc1`, in data set [1], the 50% effective concentration (EC50) was determined as 0.18 nM.
